In ChEMBL document CHEMBL1141188, “Methyl substitution on the piperidine ring of N-[omega-(6-methoxynaphthalen-1-yl)alkyl] derivatives as a probe for selective binding and activity at the sigma(1) receptor” (J Med Chem, 2005):

Key:
[1] = molecular target: Sigma non-opioid intracellular receptor 1 (Cavia porcellus, UniProt Q60492); assay: Displacement of [3H](+)-pentazocine from sigma 1 receptor in guinea pig brain membranes; format: cell membranes, Membrane
[2] = organism: Cavia porcellus; assay: Selectivity for guinea pig delta8-delta7 sterol isomerase (SI) site over guinea pig sigma 1 receptor
[3] = molecular target: Sigma non-opioid intracellular receptor 1 (Cavia porcellus) (UniProt Q60492); assay: […] rat sigma 2 receptor over guinea pig sigma 1 receptor
[4] = molecular target: T1, 3-beta-hydroxysteroid-Delta(8),Delta(7)-isomerase (Cavia porcellus, UniProt Q60490); assay: Displacement of [3H](+/-)-emopamil from delta8-delta7 sterol isomerase (SI) site in guinea pig liver membranes; format: cell membranes, Membrane
T1 sequence (Q60490 whole entry): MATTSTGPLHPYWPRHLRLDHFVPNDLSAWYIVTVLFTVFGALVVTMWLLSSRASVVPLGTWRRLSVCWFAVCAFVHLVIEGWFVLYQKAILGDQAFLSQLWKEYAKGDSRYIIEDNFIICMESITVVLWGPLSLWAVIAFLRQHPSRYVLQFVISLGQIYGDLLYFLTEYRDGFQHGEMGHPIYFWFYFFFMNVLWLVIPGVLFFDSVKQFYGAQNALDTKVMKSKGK
In short: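 Guinea pig liver membranes with (±)-[3H]emopamil; (±)-ifenprodil defined nonspecific binding. IC50 from six to nine concentrations, two or three duplicate experiments; Ki by nonlinear curve fitting.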

[5] = molecular target: Sigma 2 receptor; assay: Displacement of [3H]DTG from sigma 2 receptor in rat liver membranes; format: cell membranes, Membrane
[6] = molecular target: Sigma non-opioid intracellular receptor 1 (Rattus norvegicus) (UniProt Q9R0C9); assay: Percentage inhibition of rat C6 glioma cell proliferation mediated by sigma 1 receptor at 50 uM
Sigma non-opioid intracellular receptor 1 (Rattus norvegicus), sequence (Q9R0C9 whole entry): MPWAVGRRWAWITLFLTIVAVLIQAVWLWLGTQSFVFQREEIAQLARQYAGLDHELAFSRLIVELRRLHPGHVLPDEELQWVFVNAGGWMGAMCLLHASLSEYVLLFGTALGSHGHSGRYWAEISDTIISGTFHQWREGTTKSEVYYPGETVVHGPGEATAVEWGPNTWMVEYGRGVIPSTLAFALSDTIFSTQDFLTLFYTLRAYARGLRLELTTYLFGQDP

Sigma non-opioid intracellular receptor 1, sequence (Q60492 whole entry): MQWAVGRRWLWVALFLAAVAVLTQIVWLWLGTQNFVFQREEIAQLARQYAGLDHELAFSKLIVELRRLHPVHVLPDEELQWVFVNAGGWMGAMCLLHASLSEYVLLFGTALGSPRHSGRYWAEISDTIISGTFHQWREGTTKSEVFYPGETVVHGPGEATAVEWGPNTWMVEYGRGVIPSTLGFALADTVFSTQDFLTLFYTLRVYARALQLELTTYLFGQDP
Sigma non-opioid intracellular receptor 1 (Cavia porcellus), sequence (Q60492 whole entry): as above

Structure (SMILES) | Ki [1] [nM] | Ratio Ki [2] | Ratio Ki [3] | Ki [4] [nM] | Ki [5] [nM] | inhibition [6] [%]
COc1ccc2c(CCCCN3CCC(C)CC3)cccc2c1 | 0.03 | 268 | 597 | 8.04 | 17.9 | 
COc1ccc2c(c1)CCCC2CCCN1CCC(C)CC1 (configuration not stated) | 1.78 | 3 | 18 | 5.34 | 31.4 | 
O=C(Cc1ccc(Cl)c(Cl)c1)OCCN1CCCC1 |  |  |  |  |  | 25
COc1ccc2c(CCCCN3CCC[C@H](C)C3)cccc2c1 | 0.66 | 4.3 | 50 | 2.81 | 32.7 | 
COc1ccc2c(CCCN3CCC(C)(C)CC3)cccc2c1 | 1.47 | 6.1 | 18 | 9.04 | 26.3 | 
COc1ccc2c(c1)CCCC2CCCCN1CCCCC1(C)C (configuration not stated) | 6.16 | 1.4 | 4.8 | 8.97 | 29.5 | 
COc1ccc2c(CCCCN3CCC[C@@H](C)C3)cccc2c1 | 0.24 | 61 | 266 | 14.6 | 64 | 
COc1ccc2c(CCCCN3CCCCC3(C)C)cccc2c1 | 22.2 | 0.5 | 1.3 | 11.7 | 28.6 | 
COc1ccc2c(CCCN3CCC[C@@H](C)C3)cccc2c1 | 1.35 | 14 | 45 | 19.3 | 60.2 | 
COc1ccc2c(c1)CCCC2CCCN1CCCCC1(C)C (configuration not stated) | 178 | 0.1 | 0.6 | 16.4 | 115 | 
c1ccc(CCN2CCCCC2)cc1 |  |  |  |  |  | 5
COc1ccc2c(CCCCN3CCCCC3)cccc2c1 | 1.14 | 17 | 132 | 19.5 | 151 | 
COc1ccc2c(CCCN3CCCC(C)(C)C3)cccc2c1 | 0.35 | 25 | 680 | 8.71 | 238 | 
COc1ccc2c(CCCN3CCCC[C@H]3C)cccc2c1 | 1.83 | 6.1 | 47 | 11.1 | 86.2 | 
COc1ccc2c(c1)CCCC2CCCN1CCC(C)(C)CC1 (configuration not stated) | 1.18 | 3 | 27 | 5.39 | 31.4 | 
Cc1ccccc1NC(=N)Nc1ccccc1C |  |  |  |  |  | 20
COc1ccc2c(c1)CCCC2CCCCN1CCCC(C)(C)C1 (configuration not stated) |  |  |  |  |  | 31

Structure (SMILES) | Ki [1] [nM] | Ratio Ki [2] | Ratio Ki [3] | Ki [4] [nM] | Ki [5] [nM] | inhibition [6] [%]
CCCN(CCC)CCc1ccc(OC)c(OCCc2ccccc2)c1 |  |  |  | 14.6 | 212 | 
COc1ccc2c(c1)CCCC2CCCCN1CCC(C)(C)CC1 (configuration not stated) | 0.3 | 14 | 58 | 4.11 | 17.5 | 
COc1ccc2c(CCCCN3CCC(C)(C)CC3)cccc2c1 | 2.25 | 0.8 | 8 | 1.82 | 17.9 | 
COc1ccc2c(c1)CCCC2CCCN1CCCC(C)(C)C1 (configuration not stated) |  |  |  |  |  | 47
COc1ccc2c(c1)CCCC2CCCCN1CCCCC1 (configuration not stated) | 1.01 | 3.5 | 48 | 3.57 | 48.7 | 47
COc1ccc2c(CCCCN3CCCC(C)(C)C3)cccc2c1 | 0.36 | 5.3 | 187 | 1.89 | 67.4 | 
COc1ccc2c(CCCN3CCCCC3)cccc2c1 | 7.8 | 4.8 | 22 | 37.6 | 175 | 
COc1ccc2c(CCCN3CCC[C@H](C)C3)cccc2c1 | 3.32 | 1 | 18 | 3.41 | 59.3 | 
COc1ccc2c(CCCN3CCCC[C@@H]3C)cccc2c1 | 7.05 | 6.6 | 15 | 46.5 | 104 | 
COc1ccc2c(CCCCN3CCCC[C@H]3C)cccc2c1 | 1.43 | 4.5 | 34 | 6.44 | 49.2 | 
CC(C)=CCN1CC[C@]2(C)c3cc(O)ccc3C[C@H]1[C@H]2C [(+)-PENTAZOCINE] |  |  |  | > 10000 |  | 35
CC(C(O)c1ccc(O)cc1)N1CCC(Cc2ccccc2)CC1 (racemic) [IFENPRODIL] |  |  |  | 4.7 |  | 
COc1ccc2c(c1)CCCC2CCCN1CCCCC1 (configuration not stated) | 1.2 | 15 | 22 | 17.9 | 26.2 | 
COc1ccc2c(CCCN3CCC(C)CC3)cccc2c1 | 1.5 | 13 | 26 | 19.5 | 38.9 | 
COc1ccc2c(c1)CCCC2CCCCN1CCC(C)CC1 (configuration not stated) | 0.42 | 13 | 86 | 5.55 | 36.3 | 53
COc1ccc2c(CCCCN3CCCC[C@@H]3C)cccc2c1 | 0.5 | 14 | 108 | 7.2 | 53.8 | 
COc1ccc2c(CCCN3CCCCC3(C)C)cccc2c1 | 1060 | 0.014 | 0.09 | 14.9 | 94 | 
